Data on four molecules can be found in ChEMBL document CHEMBL2010783, “Do plant cyclotides have potential as immunosuppressant peptides?” (J Nat Prod, 2012).

What all share (format): functional, cell-based
The subject of experiment [1] is PBMC. The experiment in a line: Induction of apoptosis in human activated PBMC assessed as necrosis at 14 uM by annexinV/propidium iodide staining-based flow cytometric analysis. Put shortly: (§1)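 Donor PBMC (10^5) were activated with anti-CD3/CD28 mAbs for 72 h with test agent, medium or controls (camptothecin 30 μg/mL; Triton X-100 0.5%). Readouts were subG1 DNA content by flow cytometry, and annexin V-FITC then propidium iodide staining by flow cytometry. Gates: viable annexin−/PI−; apoptotic annexin+/PI− or +/+; necrotic annexin−/PI+. Three independent experiments, mean ± SEM.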
On the technique in general: A flow cytometer gives signals particle by particle.

Experiment [2] relates to PBMC. Put plainly: Antiproliferative activity against activated human PBMC assessed as decrease in cell division after 72 hrs by flow cytometric analysis. The method, boiled down: (§2)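 PBMC from healthy adult donors, isolated on a density gradient and cultured in RPMI 1640 with 10% heat-inactivated FCS at 37 °C and 5% CO2. 10^5 cells were stimulated with anti-CD3 (OKT3) and anti-CD28 mAbs for 72 h with test agent or medium. Cells were labelled with CFSE (5 μM, 10 min, 37 °C) and cell division was read by flow cytometry. Three or four independent experiments, mean ± SEM.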

Experiment [3] relates to PBMC. The experiment in a line: Induction of apoptosis in human activated PBMC at 1.8 to 14 uM by annexinV/propidium iodide staining-based flow cytometric analysis. The method, boiled down: as §1
Experiment [4] has as its system PBMC. The experiment in a line: Antiproliferative activity against activated human PBMC assessed as decrease in cell division at 30 ug/ml after 72 hrs by flow cytometric analysis. Put shortly: as §2
The subject of experiment [5] is PBMC. The experiment in a line: Induction of apoptosis in human activated PBMC at 30 ug/ml by annexinV/propidium iodide staining-based flow cytometric analysis. Put shortly:
as §1

Experiment [6] concerns PBMC. Put plainly: Induction of apoptosis in human activated PBMC assessed as necrosis at 30 ug/ml by annexinV/propidium iodide staining-based flow cytometric analysis. Put shortly: as §1
Experiment [7] concerns PBMC. The experiment in a line: Antiproliferative activity against activated human PBMC assessed as decrease in cell division at 1.6 uM after 72 hrs by flow cytometric analysis. The method, boiled down: as §2
Experiment [8] concerns PBMC. The experiment in a line: Induction of apoptosis in human activated PBMC assessed as internucleosomal DNA fragmentation at 1.6 uM by annexinV/propidium iodide staining-based flow cytometric analysis. The method, boiled down:
as §1

Experiment [9] concerns PBMC. Put plainly: Induction of apoptosis in human activated PBMC assessed as necrotic cells at 1.6 uM by annexinV/propidium iodide staining-based flow cytometric analysis. The method, boiled down:
as §1

The structures appear in SMILES notation. Active and inactive are the calls of the source. No cut-off for these calls is given here.

Regarding `CC(C)C[C@@H]1NC(=O)CNC(=O)[C@H](CC(N)=O)NC(=O)[C@H](CCCNC(=N)N)NC(=O)[C@H]([C@@H](C)O)NC(=O)[C@H](CS)NC(=O)[C@H](C(C)C)NC(=O)[C@@H]2CCCN2C(=O)[C@H](CCC(=O)O)NC(=O)[C@H](CO)NC(=O)[C@H](CS)NC(=O)[C@H]([C@@H](C)O)NC(=O)[C@H](CS)NC(=O)CNC(=O)[C@@H]2CCCN2C(=O)[C@H]([C@@H](C)O)NC(=O)[C@H](CC(N)=O)NC(=O)[C@H](CS)NC(=O)[C@H]([C@@H](C)O)NC(=O)CNC(=O)CNC(=O)[C@H](C(C)C)NC(=O)[C@H](CS)NC(=O)[C@H]([C@@H](C)O)NC(=O)[C@H](CCC(=O)O)NC(=O)CNC(=O)[C@H](CS)NC(=O)[C@H](C(C)C)NC(=O)[C@@H]2CCCN2C1=O`, the outcome with PBMC [1] and in the experiment on PBMC [3] was inactive. Further, in the experiment with PBMC [2], the Activity result was “Dose-dependent effect”.
As to `CC[C@@]1(O)C(=O)OCc2c1cc1n(c2=O)Cc2cc3ccccc3nc2-1`, the result in the experiment on PBMC [4], with PBMC [5] and with PBMC [6] was Active.
As to `CC[C@H](C)[C@H](NC(=O)CN)C(=O)NCC(=O)N[C@@H](C)C(=O)N[C@H](C(=O)N[C@@H](CC(C)C)C(=O)N[C@@H](CCCCN)C(=O)N[C@H](C(=O)N[C@@H](CC(C)C)C(=O)N[C@H](C(=O)N[C@H](C(=O)NCC(=O)N[C@@H](CC(C)C)C(=O)N1CCC[C@H]1C(=O)N[C@@H](C)C(=O)N[C@@H](CC(C)C)C(=O)N[C@H](C(=O)N[C@@H](CO)C(=O)N[C@@H](Cc1c[nH]c2ccccc12)C(=O)N[C@H](C(=O)N[C@@H](CCCCN)C(=O)N[C@@H](CCCNC(=N)N)C(=O)N[C@@H](CCCCN)C(=O)N[C@@H](CCCNC(=N)N)C(=O)N[C@@H](CCC(N)=O)C(=O)N[C@@H](CCC(N)=O)C(N)=O)[C@@H](C)CC)[C@@H](C)CC)[C@@H](C)O)[C@@H](C)O)C(C)C)C(C)C`, the result with PBMC [7], with PBMC [8] and in the experiment on PBMC [9] was Active.
The IC50 is the concentration that gives 50% inhibition. On to `CC(C)C[C@@H]1NC(=O)CNC(=O)[C@H](CC(N)=O)NC(=O)[C@H](CCCNC(=N)N)NC(=O)[C@H]([C@@H](C)O)NC(=O)[C@@H]2CSSC[C@@H]3NC(=O)[C@H]([C@@H](C)O)NC(=O)CNC(=O)CNC(=O)[C@H](C(C)C)NC(=O)[C@@H]4CSSC[C@H](NC(=O)[C@H]([C@@H](C)O)NC(=O)[C@H](CSSC[C@H](NC(=O)[C@H](C(C)C)NC(=O)[C@@H]5CCCN5C1=O)C(=O)NCC(=O)N[C@@H](CCC(=O)O)C(=O)N[C@@H]([C@@H](C)O)C(=O)N4)NC(=O)CNC(=O)[C@@H]1CCCN1C(=O)[C@H]([C@@H](C)O)NC(=O)[C@H](CC(N)=O)NC3=O)C(=O)N[C@@H](CO)C(=O)N[C@@H](Cc1c[nH]c3ccccc13)C(=O)N1CCC[C@H]1C(=O)N[C@@H](C(C)C)C(=O)N2` [KALATA B1], for which, in the experiment on PBMC [2], the IC50 was 3.9 µM.
